The source made the active and inactive calls. No cut-off for these calls is given here.

Test [1] is described as follows: Displacement of [125I]-IMPY from amyloid beta (1 to 42) fibrils after 2 hrs by gamma-counting analysis. In outline: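 Competition binding with aggregated Aβ1-42 fibrils and [125I]IMPY (60000−100000 cpm/100 μL) in 0.05% BSA (1 mL total); inhibitors 10⁻⁴−10^−8.5 M in ethanol. Incubated 37 °C for 2 h, then GF/B vacuum filtration with PBS (0.02 M, pH 7.4) washes and γ counting. Three repeats; IC50 converted to Ki by Cheng−Prusoff.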
In general terms: Displacement assays read how much labelled ligand stays bound in the presence of the test substance.

The species named for test [2] is Mus musculus. The experiment in a line: Binding affinity to amyloid beta plaques in transgenic C57BL6 mouse cortex expressing APP Swedish mutant/PSEN1 at 370 KBq/100 ul after 1 hr by thioflavinS-staining method. To be noted: tested as the 18F-labelled form. The gist of the method: (§1)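 Paraffin brain sections from 12-month-old Tg mice (C57BL6, APPswe/PSEN1) and age-matched controls, deparaffinized through xylene and graded ethanol, then PBS (0.2 M, pH 7.4) 30 min. Incubated with 18F tracer (370 KBq per 100 μL) 1 h at room temperature, washed in 40% EtOH, rinsed in water, then phosphor plate exposure 2 h. The same sections were afterwards stained with 0.125% thioflavin S in 10% EtOH for 3 min and washed in 40% EtOH.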

The species entered for test [3] is Mus musculus. The experiment in a line: Binding affinity to amyloid beta plaques in transgenic C57BL6 mouse hippocampus expressing APP Swedish mutant/PSEN1 at 370 KBq/100 ul after 1 hr by thioflavinS-staining method. Format: tissue-based. To be noted: tested as the 18F-labelled form. In outline:
as §1

The species entered for test [4] is Mus musculus. The test can be described thus: Binding affinity to amyloid beta plaques in transgenic C57BL6 mouse cortex expressing APP Swedish mutant/PSEN1 at 370 KBq/100 ul after 1 hr by autoradiographic analysis. To be noted: tested as the 18F-labelled form. The gist of the method:
as §1

Test [5] is filed under the species Mus musculus. The experiment in a line: Binding affinity to amyloid beta plaques in transgenic C57BL6 mouse hippocampus expressing APP Swedish mutant/PSEN1 at 370 KBq/100 ul after 1 hr by autoradiographic analysis. To be noted: tested as the 18F-labelled form. Format: tissue-based. The gist of the method:
as §1

Take `CN(C)c1ccc(-c2nc3cc(OCCOCCOCCF)ccc3o2)cn1`: the affinity in test [1], expressed as Ki, was 9.9 nM. Moreover, the result in the test listed under Mus musculus [2], in the test filed under Mus musculus [3], in the test filed under Mus musculus [4] and in the test filed under Mus musculus [5] was Active.

The term Ki denotes the dissociation constant of the complex between target and ligand, obtained from inhibition or displacement. A lower Ki goes with higher affinity.

The values above are taken from ChEMBL document CHEMBL2177098, “Synthesis and evaluation of novel ¹⁸F labeled 2-pyridinylbenzoxazole and 2-pyridinylbenzothiazole derivatives as ligands for positron emission tomography (PET) imaging of β-amyloid plaques” (J Med Chem, 2012).
